The list is not random: actives were taken first. Their share in the collection is about 2.3%.
T cell HTS: modulators of CD8 T cell-vesicle binding, primary screen, mouse 2C CD8+ T cells, flow cytometry; 2C CD8+ T cell-vesicle binding; active compounds read low; response (vesicle binding), % at 7 µM; 330,000 compounds, 0.068% hits; AID 2052, 2009;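 active = response, share of CD8 T cells binding vesicles, and their 90th percentile fluorescence all below set limits, cut at about 80% in these data, passing the limit was not always enough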;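 also: values below 100% mean blocked vesicle binding to the CD8+ T cells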
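System: murine 2C transgenic CD8+ T lymphocytes; also added: QL9-loaded Drosophila micro-vesicles; times: binding 1.5 h at 37 °C; measured by: flow cytometry, PE anti-B7-1 (FL2) versus Alexa647 anti-CD8 (FL8), PFA-fixed; control set: Peptide-free naked vesicles (low) and QL9 vesicles with 0.7% DMSO vehicle (high)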
DSG3 Ab inh: inhibitors of pemphigus antibody binding to DSG3, primary screen, biochemical, bead-based, flow cytometry, scFv-GFP; DSG3-coupled beads, scFv-anti-DSG3-GFP binding; active compounds read low; AID 588358, 2011; Desmoglein-3 (Homo sapiens), P32926; 310,000 compounds, 0.48% hits; binding (percent of control), % at 10 µM;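 active = binding more than 3 SD below its plate's average and above zero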;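 also: hits lower antibody fragment binding to DSG3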
CHT block: inhibitors of human choline transporter CHT; 310,000 compounds, 0.86% hits; B-score at 10 µM; High affinity choline transporter 1 (Homo sapiens), Q9GZV3; CHT-expressing cells, membrane potential dye, choline response; active compounds read low; AID 488975, 2010;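 active = B-score over 3 SD under the library average, and starting fluorescence ratio not unusually high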;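 also: choline stimulus applied at its EC90 after an EC20 pre-addition; B-score computed on integrated fluorescence ratio after choline addition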
GPR7 antagonist: GPR7 receptor antagonists, primary screen, cell-based, fluorescence, single concentration. Neuropeptides B/W receptor type 1 (Homo sapiens), P48145. GPR7-expressing cells, fluorescence antagonist assay. inhibition, % at 4.4 µM. 290,000 compounds, 1.1% hits; in the data active = inhibition above about 16%, passing the limit was not always enough;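 also: cells stimulated with the agonist NPW; 0% = agonist with vehicle and 100% = vehicle without agonist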
CHT allo act: CHT positive allosteric modulators, primary screen, cell-based, membrane potential dye, choline EC20 | High affinity choline transporter 1 (Homo sapiens), Q9GZV3 | CHT-expressing cells; active compounds read high; LV-AA mutant CHT in HEK293 cells | B-score at 10 µM | 310,000 compounds, 0.49% hits | AID 488977, 2010;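 active = initial fluorescence not abnormally high and integrated response B-score, plate-corrected, over 3 SD above library mean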
p-CIP stab down: p/CIP-EGFP fusion destabilizers, primary screen, fluorescence, F442A cells | Q05BA5 | 16 h | decrease of EGFP signal, % at 10 µM | 290,000 compounds, 0.01% hits | AID 1984, 2009;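 active = EGFP signal decrease of at least 30% at 10 µM or well 3 SD below plate mean, unless failing retest; inactive = the rest, including hits failing retest or dose response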
CHT inh conf: CHT inhibitors, confirmation, cell-based, membrane potential dye, duplicate | shares compounds with CHT block | CHT-expressing cells, choline membrane potential dye; LV-to-AA substituted CHT, HEK293 cells | CHT activity remaining % of control (active compounds read low), % at 10 µM | 2,400 compounds, 70% hits | AID 493221, 2011;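 active = choline transporter activity left, mean of duplicates at 10 µM, below buffer-only control mean minus 3 SD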;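 also: depolarization triggered by choline at its EC90 following an EC20 pre-addition; 0% = hemicholinium-3 full block and 100% = buffer-only control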
HEK293 MPD ctr: membrane potential effects in parental HEK293, counter-screen for CHT inhibitor project, cell-based, membrane potential dye. 2,400 compounds, 4% hits. membrane potential ratio readout (active if shifted either direction beyond buffer ±3SD; no single direction) at 10 µM. choline response; active = decrease or increase beyond buffer ±3SD. shares compounds with CHT block;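 also: parental cells lack the transporter so any hit is non-specific; ratio is peak minus trough fluorescence over baseline after EC90 choline challenge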
Starred values were filed as active, the others as inactive; i = inactive; ? = inconclusive; · = no result shown.

SMILES | T cell HTS | DSG3 Ab inh | CHT block | GPR7 antagonist | CHT allo act | p-CIP stab down | CHT inh conf | HEK293 MPD ctr
CC(=O)c1ccc(NC(=S)N2CCN(c3cccc(Cl)c3)CC2)cc1 | 387 | 97 | i | 14 | i | -7 | · | ·
O=C(NC1CCCC1)c1ccc(COc2ccccc2Br)o1 | 367 | 110 | -5.1* | -10 | i | -5 | i | i
S=C(NCc1ccccn1)Nc1ccc(Br)cc1Cl | 500 | 103 | -6.4* | -6 | i | -8 | 38%* | i
COc1ccccc1C(=O)Nc1ccc(C(=O)c2ccccc2)cc1 | 184 | 102 | -6.5* | -4 | i | 0 | i | i
COc1cc(C(=O)Nc2scc(-c3ccc(C)cc3)c2C(=O)O)cc(OC)c1OC | 308 | 103 | -6.6* | 9 | i | 7 | 56%* | i
Cc1cc(=O)[nH]c(SCC(=O)/C=C2\N(C)c3ccccc3C2(C)C)n1 | i | 109 | -5* | 16 | i | -58 | 69%* | i
O=P(Cc1ccccc1)(c1ccccc1)c1ccccc1 | 707 | 97 | i | -5 | i | -9 | · | ·
Cc1c(C(=O)Nc2ccc(S(=O)(=O)NCC3CCCO3)cc2)cccc1[N+](=O)[O-] (centres undefined) | 193 | 98 | -5.2* | 14 | i | -11 | 41%* | i
COC(=O)c1cc(C(=O)OC)cc(N2C(=O)CC(NNC(=O)c3ccc(C)cc3)C2=O)c1 (centres undefined) | 156 | 100 | -5.4* | -4 | i | -18 | i | i
COc1cc(NC(=O)CN2C(=O)NC(CC(C)C)C2=O)cc(OC)c1OC (centres undefined) | 458 | · | · | · | · | · | · | ·
COc1cc(C(CCN2CCCC2)c2c(OC)cc(OC)c3c(C)cc(=O)oc23)cc(OC)c1OC (centres undefined) | · | 103 | i | · | i | 2 | · | ·
O=C(Nc1c(C(=O)N2CCC(N3CCCCC3)CC2)oc2ccccc12)c1ccc(F)cc1 | 399 | 103 | -13* | -1 | i | -7 | 0.9%* | i
Cc1ccc(C)n1NC(=O)c1ccccc1 | 337 | 102 | i | -6 | i | -4 | · | ·
Cc1ccc(-n2c(C)c(C)c3c(NCCCO)ncnc32)cc1 | 177 | 97 | i | -9 | i | -8 | · | ·
CCC(O)(Cc1ccccn1)Cc1ccccn1 | · | 93 | · | · | · | · | · | ·
CC[N+]1(CC)CC2=Cc3c(ccc4ccccc34)C(C)C2C1 (centres undefined) | 262 | 107 | -6* | -7 | i | 1 | 60%* | i
COc1ccc(F)cc1C(=O)C1CCCN(Cc2cnc(N3CCCC3)s2)C1 (centres undefined) | 46 | 101 | i | -15 | i | -9 | · | ·
Cc1nc(Nc2ccccc2F)c2oc3ccccc3c2n1 | 195 | 100 | i | -5 | i | 2 | · | ·
CCOC(=O)c1cc(CC)sc1NC(=O)COc1ccc2c(C)cc(=O)oc2c1 | 340 | 108 | -7.3* | -7 | i | -6 | i | i
C=CCC[C@H](Cc1ccc(F)cc1)C(=O)OC[C@@H](Cc1c[nH]c2ccccc12)NC(=O)[C@H](CC=C)CC(=O)N(CCO)Cc1ccccc1 | 322 | · | · | · | · | · | · | ·
Cc1cccc(N2CCN(C(=O)CCCn3c(=O)[nH]c4ccsc4c3=O)CC2C)c1 (centres undefined) | 310 | 111 | -11* | -15 | i | -12 | 19%* | i
CC1=NN(C(=O)c2ccc(Br)cc2)C(O)(C(F)(F)OC(F)(F)F)C1 (centres undefined) | 840 | 109 | -5.1* | -7 | i | 0 | 44%* | i
Cn1cncc1C#Cc1ccc2c(=O)c3ccccc3oc2c1 | 371 | 92 | · | · | · | · | · | ·
COc1ccc(C(=O)NNC(=S)NC(=O)c2ccco2)cc1 | 307 | 99 | i | -9 | i | -6 | · | ·
Cc1cc(/C=N/NC(=O)C(=O)N2CCCC2)c(C)n1-c1cccc(Br)c1 | 245 | 102 | -7.4* | -9 | i | 3 | 58%* | i
SMILES | T cell HTS | DSG3 Ab inh | CHT block | GPR7 antagonist | CHT allo act | p-CIP stab down | CHT inh conf | HEK293 MPD ctr
CN1C[C@@H]2[C@@H]3C(=O)N(C)C(=O)[C@@H]3[C@](C)(C1=O)N2C(=O)c1ccc(Cl)cc1 | · | 106 | · | · | · | · | · | ·
CC(C)(C)S(=O)(=O)N1C[C@@H]2CC/C=C\C/C(c3ccccc3)=C\2[C@H]1CCO | · | 108 | · | · | · | · | · | ·
COc1ccc(OCCN(C)C(=O)c2cccc(S(=O)(=O)N(C)c3ccccc3)c2)cc1 | 191 | 100 | · | · | · | · | · | ·
O=C(CN1CCOCC1)Nc1nc(-c2ccc3c(c2)CCN3S(=O)(=O)c2ccccc2)cs1 | 479 | 77 | i | 4 | i | -14 | · | ·
CN(C)C1(CN=Cc2cc(Cl)cc([N+](=O)[O-])c2O)CCCCC1 | 155 | · | -6.3* | -9 | i | -11 | 36%* | i
Nc1ccc(-c2ccc(N)cc2C(F)(F)F)c(C(F)(F)F)c1 | 308 | 101 | -5.7* | -12 | i | -8 | 51%* | i
COc1ccc(N(CC(=O)N2CCN(c3ccccc3)CC2)S(=O)(=O)c2ccccc2)cc1 | · | 97 | · | · | · | · | · | ·
Cc1ccc(CNC(=O)COC(=O)Cc2ccc(-c3ccccc3)cc2)cc1 | 178 | 93 | i | 0 | i | 9 | · | ·
Cc1csc(C(C)NC(=O)c2ccc(OC3CCN(CCc4ccccc4)CC3)cc2)n1 (centres undefined) | 190 | ? | -6.4* | -5 | i | 1 | 30%* | 2.6*
C#CCNc1c(C)c(C)nc2ncnn12 | 299 | · | -5* | 0 | i | -6 | 23%* | i
O=C(NN1C(=O)/C(=C/c2ccc(O)c([N+](=O)[O-])c2)SC1=S)c1ccccc1Cl | 119 | 101 | -5.4* | -5 | i | -14 | i | i
CCCN(CC(=O)Nc1ccccc1OC)C(=O)CN1C(=O)NC(C)(C)C1=O | · | 103 | · | · | · | · | · | ·
Cc1ccc(NC(=S)NNC(=O)c2ccccc2O)c(C)c1 | 164 | 101 | -8.2* | -7 | i | -12 | i | i

Compound activity: PubChem BioAssay, several laboratories
